Measured values reported in ChEMBL document CHEMBL1154419, “Pharmacodynamic effects of telavancin against methicillin-resistant and methicillin-susceptible Staphylococcus aureus strains in the presence of human albumin or serum and in an in vitro kinetic model” (Antimicrob Agents Chemother, 2007).
In brackets after ≈: the same amount, converted by molar mass. Activity calls are given as the source filed them. The rule behind the calls is not given here.

Experiments:
[1] = Cmax in human at 10 mg/kg once daily; type: ADME, organism-based; design: dose 10 mg/kg; conditions: in vivo
Staphylococcus aureus [2] = experiment: Antibacterial activity against methicillin-susceptible Staphylococcus aureus ATCC 13709 assessed as change in bacterial burden at 10 mg/liter after 2 hrs; type: functional
In short: (§1)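 In vitro kinetic model: spinner flask with 0.45-μm filter and prefilter, stirred, M-H broth at 37°C, starting inoculum approx. 5 × 10⁵ CFU/ml. Single initial drug dose of 1.0 to 40 mg/liter, with flow set to give a half-life of approx. 8 h. Viable counts at 0, 2, 4, 6, 8, 12 and 24 h. Duplicate runs per strain and concentration.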

Staphylococcus aureus [3] = experiment: Antibacterial activity against methicillin-susceptible Staphylococcus aureus ATCC 13709 assessed as change in bacterial burden at 5 mg/liter after 4 hrs; type: functional
Staphylococcus aureus [4] = experiment: Antibacterial activity against methicillin-susceptible Staphylococcus aureus ATCC 13709 assessed as change in bacterial burden at 2.5 mg/liter after 8 hrs; type: functional
Staphylococcus aureus [5] = experiment: Antibacterial activity against methicillin-resistant Staphylococcus aureus ATCC 33591 assessed as change in bacterial burden at 5 mg/liter after 6 hrs; type: functional; in short: as §1
Staphylococcus aureus [6] = experiment: Antibacterial activity against methicillin-susceptible Staphylococcus aureus ATCC 13709 assessed as change in bacterial burden at 1 mg/liter after 4 hrs; type: functional
Staphylococcus aureus [7] = experiment: Antibacterial activity against methicillin-susceptible Staphylococcus aureus ATCC 13709 assessed as change in bacterial burden at 20 mg/liter after 2 hrs; type: functional
Staphylococcus aureus [8] = experiment: Antibacterial activity against methicillin-resistant Staphylococcus aureus ATCC 33591 assessed as bacterial killing at 50 times MIC after 24 hrs; type: functional, organism-based
In short: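 Static time-kill in M-H broth, in M-H broth with 40 g/liter fatty-acid-free purified human albumin, or in M-H broth with inactivated 50% human serum. Inoculum approx. 5 × 10⁵ CFU/ml, drug at 0.5, 1, 2.5, 5, 10, 25 and 50× MIC, 37°C. Samples at 0, 3, 6, 12 and 24 h plated on blood agar, counted after 24 h. Detection limit 5 × 10¹ CFU/ml. Run in duplicate.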

Staphylococcus aureus [9] = experiment: Antibacterial activity against methicillin-susceptible Staphylococcus aureus ATCC 13709 assessed as change in bacterial burden at 5 mg/liter after 12 hrs; type: functional
Staphylococcus aureus [10] = experiment: Antibacterial activity against methicillin-susceptible Staphylococcus aureus ATCC 13709 assessed as change in bacterial burden at 1 mg/liter after 6 hrs; type: functional
Staphylococcus aureus [11] = experiment: Antibacterial activity against methicillin-resistant Staphylococcus aureus ATCC 33591 assessed as change in bacterial burden at 10 mg/liter after 8 hrs; type: functional; in short: as §1
Staphylococcus aureus [12] = experiment: Antibacterial activity against methicillin-susceptible Staphylococcus aureus ATCC 13709 assessed as change in bacterial burden at 20 mg/liter after 4 hrs; type: functional
Staphylococcus aureus [13] = experiment: Antibacterial activity against methicillin-resistant Staphylococcus aureus ATCC 33591 assessed as bacterial killing at 10 times MIC after 24 hrs in MH-broth; type: functional, organism-based
In short: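 Strain diluted in M-H broth to approx. 10⁵ CFU/ml and grown 6 h into log phase, then split. Broth tubes got drug at 10× MIC directly. PBS tubes were transferred to PBS and held 3 h more, then dosed at 10× MIC. Growth controls were run in each medium. Viable counts at 0, 3, 6, 9, 12 and 24 h. Run in duplicate.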

Staphylococcus aureus [14] = experiment: Antibacterial activity against methicillin-susceptible Staphylococcus aureus ATCC 13709 assessed as change in bacterial burden at 40 mg/liter after 6 hrs; type: functional
Staphylococcus aureus [15] = experiment: Antibacterial activity against methicillin-susceptible Staphylococcus aureus ATCC 13709 assessed as change in bacterial burden at 20 mg/liter after 24 hrs; type: functional
Staphylococcus aureus [16] = experiment: Antibacterial activity against methicillin-resistant Staphylococcus aureus ATCC 33591 assessed as change in bacterial burden at 10 mg/liter after 24 hrs; type: functional; in short: as §1
[17] = AUC (0 to 24 hrs) in human at 10 mg/kg once daily; type: ADME, organism-based; design: time < 24 hr, dose 10 mg/kg; conditions: plasma
[18] = Half life in human serum at 7.5 mg/kg; type: ADME, organism-based; design: dose 7.5 mg/kg
[19] = Half life in in vitro kinetic model containing Mueller-Hinton broth and bacteria; type: physicochemical; conditions: in vitro kinetic model with bacteria
In short: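 Drug levels in kinetic-model samples measured by agar-well diffusion bioassay with Bacillus stearothermophilus ATCC 3032: 24 h prediffusion at 22°C, then overnight at 55°C; samples and standards in triplicate; detection limit 1 mg/liter.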

Staphylococcus aureus [20] = experiment: Antibacterial activity against methicillin-susceptible Staphylococcus aureus ATCC 13709 assessed as change in bacterial burden at 1 mg/liter after 8 hrs; type: functional
Staphylococcus aureus [21] = experiment: Antibacterial activity against methicillin-resistant Staphylococcus aureus ATCC 33591 assessed as change in bacterial burden at 1 mg/liter after 2 hrs; type: functional; in short: as §1
Staphylococcus aureus [22] = experiment: Antibacterial activity against methicillin-resistant Staphylococcus aureus ATCC 33591 assessed as change in bacterial burden at 2.5 mg/liter after 12 hrs; type: functional; in short: as §1
Staphylococcus aureus [23] = experiment: Antibacterial activity against methicillin-resistant Staphylococcus aureus ATCC 33591 assessed as change in bacterial burden at 20 mg/liter after 2 hrs; type: functional; in short: as §1
Staphylococcus aureus [24] = experiment: Antibacterial activity against methicillin-susceptible Staphylococcus aureus ATCC 13709 assessed as bacterial regrowth at 0.25 times MIC; type: functional, organism-based
In short: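 Static time-kill in cation-supplemented M-H broth, inoculum ~5 × 10⁵ CFU/ml, 37°C; samples at 0, 3, 6, 12 and 24 h plated on blood agar for viable counts (detection limit 5 × 10¹ CFU/ml); duplicate runs.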

Staphylococcus aureus [25] = experiment: Antibacterial activity against methicillin-susceptible Staphylococcus aureus ATCC 13709 assessed as bacterial regrowth at 5 mg/liter Cmax; type: functional, organism-based
[26] = Ratio of AUC in in vitro kinetic model containing Mueller-Hinton broth and methicillin-susceptible Staphylococcus aureus ATCC 13709 to MIC for methicillin-susceptible Staphylococcus aureus ATCC 13709 in bacterial killing stage; type: functional
Staphylococcus aureus [27] = experiment: Antibacterial activity against methicillin-susceptible Staphylococcus aureus ATCC 13709 assessed as change in bacterial burden at 10 mg/liter after 12 hrs; type: functional
[28] = Cmax in human serum at 7.5 mg/kg; type: ADME, organism-based; design: dose 7.5 mg/kg
Plasma = experiment: Protein binding in human plasma; type: ADME, cell-free
Staphylococcus aureus [29] = experiment: Antibacterial activity against methicillin-susceptible Staphylococcus aureus ATCC 13709 after 18 to 24 hrs by macrodilution technique; type: functional
In short: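 Broth macrodilution per CLSI, run in triplicate on separate occasions. Twofold serial drug dilutions in broth, inoculum approx. 5 × 10⁵ CFU/ml, 37°C for 18 to 24 h. MIC taken as the lowest concentration with no visible growth.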

Staphylococcus aureus [30] = experiment: Antibacterial activity against methicillin-susceptible Staphylococcus aureus ATCC 13709 assessed as change in bacterial burden at 40 mg/liter after 4 hrs; type: functional
Staphylococcus aureus [31] = experiment: Antibacterial activity against methicillin-susceptible Staphylococcus aureus ATCC 13709 assessed as change in bacterial burden at 10 mg/liter after 6 hrs; type: functional; in short: as §1
Staphylococcus aureus [32] = experiment: Antibacterial activity against methicillin-susceptible Staphylococcus aureus ATCC 13709 in MH-broth; type: functional, organism-based
Staphylococcus aureus [33] = experiment: Antibacterial activity against methicillin-resistant Staphylococcus aureus ATCC 33591 assessed as change in bacterial burden at 2.5 mg/liter after 8 hrs; type: functional; in short: as §1
Staphylococcus aureus [34] = experiment: Antibacterial activity against methicillin-susceptible Staphylococcus aureus ATCC 13709 assessed as change in bacterial burden at 1 mg/liter after 12 hrs; type: functional; in short: as §1

**Q.** Which Cmax [1] does the source give for `CCCCCCCCCCNCCN[C@@]1(C)C[C@H](O[C@H]2[C@H](Oc3c4cc5cc3Oc3ccc(cc3Cl)[C@@H](O)[C@@H](NC(=O)[C@@H](CC(C)C)NC)C(=O)N[C@@H](CC(N)=O)C(=O)N[C@H]5C(=O)N[C@H]3C(=O)N[C@H](C(=O)N[C@H](C(=O)O)c5cc(O)c(CNCP(=O)(O)O)c(O)c5-c5cc3ccc5O)[C@H](O)c3ccc(c(Cl)c3)O4)O[C@H](CO)[C@@H](O)[C@@H]2O)O[C@@H](C)[C@H]1O` [TELAVANCIN] here?
**A.** 5200 ng/mL

**Q.** What about the deltalog10CFU/ml (Staphylococcus aureus [2]) of the same compound?
**A.** -1.2

**Q.** What about the deltalog10CFU/ml (Staphylococcus aureus [3]) of the same compound?
**A.** -2.3

**Q.** And the deltalog10CFU/ml (Staphylococcus aureus [4])?
**A.** -3.4

**Q.** And the deltalog10CFU/ml (Staphylococcus aureus [5])?
**A.** -3.1

**Q.** What about the deltalog10CFU/ml (Staphylococcus aureus [6]) of the same compound?
**A.** -1.3

**Q.** What about the deltalog10CFU/ml (Staphylococcus aureus [7]) of the same compound?
**A.** -1.3

**Q.** What about the Activity (Staphylococcus aureus [8]) of the same compound?
**A.** Active

**Q.** What about the deltalog10CFU/ml (Staphylococcus aureus [9]) of the same compound?
**A.** -4.7

**Q.** What about the deltalog10CFU/ml (Staphylococcus aureus [10]) of the same compound?
**A.** -2

**Q.** What about the deltalog10CFU/ml (Staphylococcus aureus [11]) of the same compound?
**A.** -3.8

**Q.** And the deltalog10CFU/ml (Staphylococcus aureus [12])?
**A.** -2.9

**Q.** What about the Activity (Staphylococcus aureus [13]) of the same compound?
**A.** Active

**Q.** What about the deltalog10CFU/ml (Staphylococcus aureus [14]) of the same compound?
**A.** -4.7

**Q.** And the deltalog10CFU/ml (Staphylococcus aureus [15])?
**A.** -4.6

**Q.** And the deltalog10CFU/ml (Staphylococcus aureus [16])?
**A.** -5.1

**Q.** And the AUC at 24 h [17]?
**A.** 51000 ng·h/mL

**Q.** What about the half-life [18] of the same compound?
**A.** 7 h

**Q.** And the half-life [19]?
**A.** 8 h

**Q.** What about the deltalog10CFU/ml (Staphylococcus aureus [20]) of the same compound?
**A.** -2.6

**Q.** What about the deltalog10CFU/ml (Staphylococcus aureus [21]) of the same compound?
**A.** -1

**Q.** And the deltalog10CFU/ml (Staphylococcus aureus [22])?
**A.** -4.2

**Q.** What about the deltalog10CFU/ml (Staphylococcus aureus [23]) of the same compound?
**A.** -1

**Q.** What about the Activity (Staphylococcus aureus [24]) of the same compound?
**A.** Active

**Q.** What about the Activity (Staphylococcus aureus [25]) of the same compound?
**A.** Active

**Q.** What about the RatioAUC/MIC [26] of the same compound?
**A.** 404

**Q.** And the deltalog10CFU/ml (Staphylococcus aureus [27])?
**A.** -4.5

**Q.** And the Cmax [28]?
**A.** 60000 ng/mL

**Q.** And the Activity (Plasma)?
**A.** 92%

**Q.** And the MIC (Staphylococcus aureus [29])?
**A.** 1 µg/mL (≈ 0.57 µM)

**Q.** And the deltalog10CFU/ml (Staphylococcus aureus [30])?
**A.** -2.8

**Q.** What about the deltalog10CFU/ml (Staphylococcus aureus [31]) of the same compound?
**A.** -3.3

**Q.** What about the Activity (Staphylococcus aureus [32]) of the same compound?
**A.** Dose-dependent effect

**Q.** And the deltalog10CFU/ml (Staphylococcus aureus [33])?
**A.** -3.2

**Q.** What about the deltalog10CFU/ml (Staphylococcus aureus [34]) of the same compound?
**A.** -2.6
